Measured values: ChEMBL document CHEMBL1137180, “Synthesis and structure-activity relationship of a novel sulfone series of TNF-alpha converting enzyme inhibitors” (Bioorg Med Chem Lett, 2004)

Columns and labels:
Collagenase 3 = Collagenase 3 (Homo sapiens, UniProt P45452); experiment: Inhibition of Matrix metalloprotease-13 (MMP-13)
Procedure, shortened: (§1)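 Inhibition is reported as Ki (nM) against each isolated MMP. Each value comes from a single determination, with no replicates.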

[1] = biological target: 72 kDa type IV collagenase (Homo sapiens, UniProt P08253); experiment: inhibition of Matrix metalloprotease-2 (MMP-2); procedure, shortened: as §1
72 kDa type IV collagenase, sequence (P08253 whole entry, the tested form may be a part): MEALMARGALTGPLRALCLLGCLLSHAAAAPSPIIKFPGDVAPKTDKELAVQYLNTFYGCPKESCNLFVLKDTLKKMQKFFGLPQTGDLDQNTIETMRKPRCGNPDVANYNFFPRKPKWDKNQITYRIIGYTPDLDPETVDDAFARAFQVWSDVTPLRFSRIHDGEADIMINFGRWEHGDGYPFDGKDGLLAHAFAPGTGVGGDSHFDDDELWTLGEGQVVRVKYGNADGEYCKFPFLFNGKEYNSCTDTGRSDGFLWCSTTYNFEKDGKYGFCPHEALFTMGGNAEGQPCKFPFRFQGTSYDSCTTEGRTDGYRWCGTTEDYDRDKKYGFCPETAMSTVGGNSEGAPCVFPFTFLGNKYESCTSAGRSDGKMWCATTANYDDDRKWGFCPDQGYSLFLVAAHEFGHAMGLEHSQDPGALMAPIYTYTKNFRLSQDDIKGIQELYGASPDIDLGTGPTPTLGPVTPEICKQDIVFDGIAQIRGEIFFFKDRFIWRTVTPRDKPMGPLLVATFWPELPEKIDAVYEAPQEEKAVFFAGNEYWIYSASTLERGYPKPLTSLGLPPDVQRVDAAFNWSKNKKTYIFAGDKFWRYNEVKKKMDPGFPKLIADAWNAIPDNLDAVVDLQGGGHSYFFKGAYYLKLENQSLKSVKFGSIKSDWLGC

[2] = biological target: Disintegrin and metalloproteinase domain-containing protein 17 (Homo sapiens, UniProt P78536); experiment: Effect on TNF-Alpha release in LPS-stimulated human whole blood assay; assay type: functional, tissue-based
Disintegrin and metalloproteinase domain-containing protein 17 (Homo sapiens, UniProt P78536), sequence (P78536 whole entry, the tested form may be a part): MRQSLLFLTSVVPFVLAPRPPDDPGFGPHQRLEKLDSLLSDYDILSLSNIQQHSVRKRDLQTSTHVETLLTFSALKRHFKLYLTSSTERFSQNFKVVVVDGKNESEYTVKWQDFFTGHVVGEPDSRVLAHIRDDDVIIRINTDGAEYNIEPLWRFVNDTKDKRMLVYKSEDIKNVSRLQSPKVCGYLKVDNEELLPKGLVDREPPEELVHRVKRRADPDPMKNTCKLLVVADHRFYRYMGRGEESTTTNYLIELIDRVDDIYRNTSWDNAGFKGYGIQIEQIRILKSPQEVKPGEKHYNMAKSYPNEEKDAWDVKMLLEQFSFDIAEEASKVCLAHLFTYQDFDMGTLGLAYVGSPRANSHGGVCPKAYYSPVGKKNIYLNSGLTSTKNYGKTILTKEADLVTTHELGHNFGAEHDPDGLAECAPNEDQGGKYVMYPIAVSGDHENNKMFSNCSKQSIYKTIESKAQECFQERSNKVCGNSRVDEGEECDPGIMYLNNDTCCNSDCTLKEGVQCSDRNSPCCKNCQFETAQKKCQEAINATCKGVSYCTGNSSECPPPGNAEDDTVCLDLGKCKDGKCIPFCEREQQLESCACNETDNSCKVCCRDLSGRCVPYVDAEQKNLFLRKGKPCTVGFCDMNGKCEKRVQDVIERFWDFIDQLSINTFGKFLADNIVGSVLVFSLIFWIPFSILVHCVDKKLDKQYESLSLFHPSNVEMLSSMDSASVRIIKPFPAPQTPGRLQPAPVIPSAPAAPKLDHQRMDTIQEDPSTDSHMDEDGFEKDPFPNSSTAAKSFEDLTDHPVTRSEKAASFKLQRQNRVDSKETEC

Caco-2 = experiment: Permeability action in Caco-2 cells; assay type: functional, Homo sapiens
Interstitial collagenase = biological target: T1, Interstitial collagenase (Homo sapiens, UniProt P03956); experiment: Inhibition of Matrix metalloprotease-1 (MMP-1); procedure, shortened: as §1
T1 sequence (P03956 whole entry): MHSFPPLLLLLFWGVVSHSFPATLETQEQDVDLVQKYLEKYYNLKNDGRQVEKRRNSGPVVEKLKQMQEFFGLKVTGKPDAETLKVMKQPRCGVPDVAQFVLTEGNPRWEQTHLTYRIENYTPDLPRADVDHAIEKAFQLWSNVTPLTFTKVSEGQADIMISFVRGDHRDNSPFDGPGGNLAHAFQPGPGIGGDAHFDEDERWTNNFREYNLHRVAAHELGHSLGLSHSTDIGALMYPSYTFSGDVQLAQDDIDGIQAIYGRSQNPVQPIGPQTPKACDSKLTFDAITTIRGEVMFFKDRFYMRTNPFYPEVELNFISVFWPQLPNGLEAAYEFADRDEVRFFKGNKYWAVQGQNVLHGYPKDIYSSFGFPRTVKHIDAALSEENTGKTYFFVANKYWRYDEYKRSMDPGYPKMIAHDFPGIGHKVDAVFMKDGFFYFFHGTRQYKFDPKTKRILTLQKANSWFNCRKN

[3] = biological target: Matrix metalloproteinase-9 (Homo sapiens, UniProt P14780); experiment: Inhibition of Matrix metalloprotease-9 (MMP-9); procedure, shortened: as §1
Matrix metalloproteinase-9, sequence (P14780 whole entry, the tested form may be a part): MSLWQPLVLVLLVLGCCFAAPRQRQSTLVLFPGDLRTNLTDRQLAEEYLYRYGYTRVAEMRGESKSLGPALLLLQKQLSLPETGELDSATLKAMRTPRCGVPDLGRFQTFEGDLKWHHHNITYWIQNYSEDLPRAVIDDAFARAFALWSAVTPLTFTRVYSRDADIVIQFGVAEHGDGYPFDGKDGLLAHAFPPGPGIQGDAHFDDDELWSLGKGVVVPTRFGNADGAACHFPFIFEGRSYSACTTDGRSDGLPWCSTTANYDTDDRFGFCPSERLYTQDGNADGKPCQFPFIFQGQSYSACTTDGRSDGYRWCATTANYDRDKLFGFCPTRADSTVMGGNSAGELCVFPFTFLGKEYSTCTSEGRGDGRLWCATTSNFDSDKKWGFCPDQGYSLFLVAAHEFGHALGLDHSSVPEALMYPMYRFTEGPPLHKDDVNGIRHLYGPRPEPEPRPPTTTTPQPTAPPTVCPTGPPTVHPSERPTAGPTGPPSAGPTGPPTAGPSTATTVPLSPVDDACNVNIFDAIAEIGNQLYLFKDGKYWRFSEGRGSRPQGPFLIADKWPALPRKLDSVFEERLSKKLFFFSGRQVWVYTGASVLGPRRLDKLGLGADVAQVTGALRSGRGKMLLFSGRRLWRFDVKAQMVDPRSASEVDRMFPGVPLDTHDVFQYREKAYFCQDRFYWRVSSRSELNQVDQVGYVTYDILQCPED

[4] = biological target: Disintegrin and metalloproteinase domain-containing protein 17 (Sus scrofa, UniProt O77636); experiment: Inhibition of porcine Tumor necrosis factor- alpha converting enzyme (TACE, ADAM17)
Disintegrin and metalloproteinase domain-containing protein 17 (Sus scrofa, UniProt O77636), sequence (O77636 whole entry, the tested form may be a part): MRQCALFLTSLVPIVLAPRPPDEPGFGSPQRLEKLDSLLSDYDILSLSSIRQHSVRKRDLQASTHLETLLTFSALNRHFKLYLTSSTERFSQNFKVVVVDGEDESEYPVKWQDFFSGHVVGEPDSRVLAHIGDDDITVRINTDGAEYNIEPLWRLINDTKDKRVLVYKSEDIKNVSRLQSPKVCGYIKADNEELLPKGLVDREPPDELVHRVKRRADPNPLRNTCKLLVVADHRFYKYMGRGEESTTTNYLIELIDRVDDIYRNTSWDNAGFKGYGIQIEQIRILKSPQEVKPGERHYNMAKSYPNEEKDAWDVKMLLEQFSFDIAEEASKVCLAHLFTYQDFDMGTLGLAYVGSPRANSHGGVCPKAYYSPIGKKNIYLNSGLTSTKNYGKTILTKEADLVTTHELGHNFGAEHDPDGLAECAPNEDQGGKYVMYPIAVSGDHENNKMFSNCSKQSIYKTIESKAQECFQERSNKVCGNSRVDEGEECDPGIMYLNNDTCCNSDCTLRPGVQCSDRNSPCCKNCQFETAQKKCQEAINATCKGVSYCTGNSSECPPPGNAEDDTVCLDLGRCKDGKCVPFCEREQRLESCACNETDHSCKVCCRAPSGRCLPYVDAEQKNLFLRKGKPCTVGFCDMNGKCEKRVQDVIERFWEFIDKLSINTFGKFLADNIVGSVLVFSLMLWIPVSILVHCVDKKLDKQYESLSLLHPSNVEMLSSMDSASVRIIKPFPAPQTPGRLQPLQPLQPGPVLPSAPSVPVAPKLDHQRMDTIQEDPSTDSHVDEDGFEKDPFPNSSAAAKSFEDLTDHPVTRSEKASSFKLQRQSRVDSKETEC

Mus musculus [5] = experiment: Compound was tested for anti TNF-alpha activity using LPS mouse model at 5 mg/kg p.o.; assay type: functional; conditions: route oral
Mus musculus [6] = experiment: Compound was tested for anti TNF-alpha activity using LPS mouse model at 10 mg/kg p.o.; assay type: functional; conditions: route oral

Row | Ki (Collagenase 3) [nM] | Ki [1] [nM] | IC50 [2] [nM] | Ki (Interstitial collagenase) [nM] | Ki [3] [nM] | Structure (SMILES) | Caco-2 Papp (Caco-2) [×10⁻⁶ cm/s] | IC50 [4] [nM] | inhibition in vivo at 5 mg/kg (Mus musculus [5]) [%] | inhibition in vivo at 10 mg/kg (Mus musculus [6]) [%] | ED50 (Mus musculus [6]) [mg/kg]
1 | 3270 | > 3300 | > 3000 | > 4900 | > 2100 | Cc1cc(COc2ccc(S(=O)(=O)CC3(CC(=O)NO)CCCN3C)cc2)c2ccccc2n1 (stereo not given) | 1.6 | 2.9 |  |  | 
2 | > 5000 | > 3300 | 403 | > 4900 | > 2100 | Cc1cc(COc2ccc(S(=O)(=O)CC3(CC(=O)NO)CCCN3)cc2)c2ccccc2n1 (stereo not given) | 0.4 | 1 | 19 |  | 
3 |  | > 3300 |  | > 4900 | > 5000 | CCC(C)N1CCCCC1(CC(=O)NO)CS(=O)(=O)c1ccc(OCc2cc(C)nc3ccccc23)cc1 (stereo not given) |  | < 48 |  |  | 
4 | > 5000 | > 3300 | > 3000 | > 4900 | > 2100 | Cc1cc(COc2ccc(S(=O)(=O)CC3(CC(=O)NO)CCCCN3C)cc2)c2ccccc2n1 (stereo not given) | 5.1 | 5.1 |  |  | 
5 | 3870 | > 3300 | 208 | > 4900 | > 2100 | Cc1cc(COc2ccc(S(=O)(=O)CC3(CC(=O)NO)CCCN(C)C3)cc2)c2ccccc2n1 (stereo not given) | 0.2 | 3.6 | 49 |  | 
6 | > 5000 | > 3300 | 123 | > 4900 | > 2100 | Cc1cc(COc2ccc(S(=O)(=O)CC3(CC(=O)NO)CCCNC3)cc2)c2ccccc2n1 (stereo not given) | 0.1 | 2.8 | 31 |  | 
7 | 653 | 1330 | 77 | > 4900 | 2100 | Cc1cc(COc2ccc(S(=O)(=O)CC3(CC(=O)NO)CCN(C(C)C)C3)cc2)c2ccccc2n1 (stereo not given) | 0.2 | 1.6 | 37 |  | 
8 | > 5000 | > 3300 | 258 | > 4900 | > 2100 | Cc1cc(COc2ccc(S(=O)(=O)CC3(CC(=O)NO)CCOCC3)cc2)c2ccccc2n1 |  | < 1 |  |  | 
9 | > 5000 | > 3300 | 900 | > 4900 | > 2100 | CCCCN1CCC(C(=O)NO)C(CS(=O)(=O)c2ccc(OCc3cc(C)nc4ccccc34)cc2)C1 (stereo not given) | 1.6 | < 1 |  | 35 | 
10 | > 5000 | > 3300 | 109 | > 4900 | > 2100 | Cc1cc(COc2ccc(S(=O)(=O)CC3(CC(=O)NO)CCN(C)C3)cc2)c2ccccc2n1 (stereo not given) | 0.3 | 3.2 | 28 |  | 
11 | > 5000 | > 3300 | 2500 | > 4900 | > 2100 | Cc1cc(COc2ccc(S(=O)(=O)CC3(CC(=O)NO)CCCN(CC(C)C)C3)cc2)c2ccccc2n1 (stereo not given) | 0.7 | 3.3 | 25 |  | 
12 | 603 | 2170 | 161 | > 4900 | > 2100 | Cc1cc(COc2ccc(S(=O)(=O)CC3(CC(=O)NO)CCN(CC(C)C)C3)cc2)c2ccccc2n1 (stereo not given) | 0.8 | 2.6 | 22 |  | 
13 | 2610 | > 3300 | 102 | > 4900 | > 2100 | Cc1cc(COc2ccc(S(=O)(=O)CC3(CC(=O)NO)CCN(C)CC3)cc2)c2ccccc2n1 | 0.2 | < 2 |  |  | 
14 | > 5000 | > 3300 |  | > 4900 | > 2100 | Cc1cc(COc2ccc(S(=O)(=O)CC3(CC(=O)NO)CCNCC3)cc2)c2ccccc2n1 | 0.1 | 14 | 57 |  | 
15 |  | > 3300 | 20 | > 4900 | > 2100 | CONC(=O)[C@H]1CCCN(C)[C@@H]1C(=O)Nc1ccc(OCc2cc(C)nc3ccccc23)cc1 | 2.1 | 6.2 |  | > 50 | 3
16 | > 5000 | > 3300 |  | > 4900 | > 2100 | CC(=O)N1CCCC1(CC(=O)NO)CS(=O)(=O)c1ccc(OCc2cc(C)nc3ccccc23)cc1 (stereo not given) | 0.6 | 660 |  |  | 
17 | > 5000 | > 3300 | > 3000 | > 4900 | > 2100 | Cc1cc(COc2ccc(S(=O)(=O)CC3C(C(=O)NO)CCCN3C)cc2)c2ccccc2n1 (stereo not given) |  | < 1.1 |  |  | 
18 | > 5000 | 1330 |  | > 4900 | > 2100 | Cc1cc(COc2ccc(S(=O)(=O)CC3(CC(=O)NO)CCCN3CC(C)C)cc2)c2ccccc2n1 (stereo not given) | 0.7 | 20 |  |  | 
19 | 1760 | > 3300 | 418 | > 4900 | > 2100 | CCCCCN1CCC(CC(=O)NO)(CS(=O)(=O)c2ccc(OCc3cc(C)nc4ccccc34)cc2)C1 (stereo not given) |  | 3.4 | 22 |  | 
20 | > 5000 | > 3300 | 506 | > 4900 | > 2100 | Cc1cc(COc2ccc(S(=O)(=O)CC3(CC(=O)NO)CCCN(C(C)C)C3)cc2)c2ccccc2n1 (stereo not given) | 0.2 | 2.7 |  |  | 
21 | 753 | 2570 | 223 | > 4900 | > 2100 | Cc1cc(COc2ccc(S(=O)(=O)CC3(CC(=O)NO)CCC3)cc2)c2ccccc2n1 | 4.9 | < 1 | 86 |  | 
22 | > 5000 | > 3300 | 190 | > 4900 | > 2100 | Cc1cc(COc2ccc(S(=O)(=O)CC3CN(C)CCC3C(=O)NO)cc2)c2ccccc2n1 (stereo not given) | 0.1 | < 1.9 |  |  | 
23 | 753 | > 3300 | 632 | > 4900 | > 2100 | Cc1cc(COc2ccc(S(=O)(=O)CC3(CC(=O)NO)CCCCN3)cc2)c2ccccc2n1 (stereo not given) | 1.7 | < 1 | 50 |  | 
24 | 1210 | 1400 | 867 | > 4900 | > 2100 | Cc1cc(COc2ccc(S(=O)(=O)CC3(CC(=O)NO)CCCCC3)cc2)c2ccccc2n1 | 22 | < 1 | 59 |  | 
25 | 754 | > 3300 | 240 | > 4900 | > 2100 | Cc1cc(COc2ccc(S(=O)(=O)CC3NCCCC3C(=O)NO)cc2)c2ccccc2n1 (stereo not given) | 0.1 | < 1 |  |  | 
26 | > 5000 | > 3300 | 510 | > 4900 | > 2100 | Cc1cc(COc2ccc(S(=O)(=O)CC3CCN(C)CC3C(=O)NO)cc2)c2ccccc2n1 (stereo not given) | 0.2 | 6.5 |  |  | 
27 | > 5000 | > 3300 | > 1000 | > 4900 | > 2100 | Cc1cc(COc2ccc(S(=O)(=O)CC3CCN(C(C)C)CC3C(=O)NO)cc2)c2ccccc2n1 (stereo not given) | 0.65 | < 11 |  |  | 

Row | Structure (SMILES) | Ki (Collagenase 3) [nM] | Ki [1] [nM] | IC50 [2] [nM] | Ki (Interstitial collagenase) [nM] | Ki [3] [nM] | Caco-2 Papp (Caco-2) [×10⁻⁶ cm/s] | IC50 [4] [nM] | inhibition in vivo at 5 mg/kg (Mus musculus [5]) [%] | inhibition in vivo at 10 mg/kg (Mus musculus [6]) [%] | ED50 (Mus musculus [6]) [mg/kg]
28 | Cc1cc(COc2ccc(S(=O)(=O)CC3(CC(=O)NO)CCCO3)cc2)c2ccccc2n1 (stereo not given) | > 5000 | > 3300 | 913 | > 4900 | > 2100 | 5 | 1 | 57 |  | 
29 | Cc1cc(COc2ccc(S(=O)(=O)CC3(CC(=O)NO)CCNC3)cc2)c2ccccc2n1 (stereo not given) | 3270 | > 3300 | 76 | > 4900 | > 2100 | 0.1 | 1.5 | 34 |  | 
30 | Cc1cc(COc2ccc(S(=O)(=O)CC3(CC(=O)NO)CCCC3)cc2)c2ccccc2n1 | 804 | 1570 | 420 | > 4900 | 1510 | 18 | < 0.8 |  |  | 
31 | Cc1cc(COc2ccc(S(=O)(=O)CC3CCNCC3C(=O)NO)cc2)c2ccccc2n1 (stereo not given) | > 5000 | > 3300 | 250 | > 4900 | > 2100 | 0.1 | < 1.5 |  |  | 
32 | Cc1cc(COc2ccc(S(=O)(=O)CC3(CC(=O)NO)COC3)cc2)c2ccccc2n1 | > 5000 | > 3300 | 595 | > 4900 | > 2100 |  | 1 |  |  | 
